CHOP inh: blocks CHOP induction under ER stress | CHO-K1 CHOP-promoter luciferase, tunicamycin-induced, 15-18 h | inhibition, % at 10 µM | hit rate 3.8% among 220,000 | AID 2732;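 active = compounds that reduced the stress-induced luciferase reporter signal by more than about 70% of percent inhibition, limit read from the data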;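 also: 0% = tunicamycin plus vehicle and 100% = wells without tunicamycin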
Wee1 degr inh: human Wee1 degradation inhibition, primary screen; P30291; HeLa Luc-Wee1K328M stability, luciferase luminescence; 100% = proteasome inhibitor MG132 effect; reporter increase, % at 5 µM; hit rate 1.2% among 220,000; AID 1321;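 active = activation above the mean of all tested compounds plus 3 SD, set per screening run, cut at about 8.8% in these data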;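 also: cells exposed to compound for 20 h before luminescence read; 0% = DMSO alone and 100% = MG132 at 30 µM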
Arbovirus inh: arbovirus infection inhibition; AID 1251; inhibition, % at 10 µM; arbovirus infection cell-based antiviral screen; hit rate 0.37% among 200,000; in the data active = inhibition above about 30%
Rad51 HR inh: blocks human Rad51 in homologous recombination | Q06609 | hRad51 DNA strand exchange, fluorescence dequenching | inhibition, % at 10 µM | hit rate 0.085% among 200,000 | AID 1385;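 active = inhibition above 40% at the single screening dose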;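 also: 0% = DMSO control wells and 100% = blanks with heterologous ssDNA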
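Test system: preformed human Rad51 ssDNA filaments; also added: Donor/quencher-labelled 47-bp dsDNA substrate; doses: 10 µM final, single point; times: 37 °C 15-min filament assembly, 30-min compound preincubation, 15-min exchange; detection: FRET fluorescence dequenching, excitation 485 nm, emission 520 nm; read-out basis: Fluorescence-based percent inhibition, control- and blank-normalised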
L major viab: reduces viability of Leishmania major promastigotes. resazurin fluorescence viability. inhibition, % at 10 µM. hit rate 9% among 200,000. AID 1063;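 also: promastigotes grown with compound for 44 hours at 28 °C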
PKD1 inh: PKD1 (human) kinase inhibition; hit rate 0.056% among 200,000; Q15139; PKD1 kinase fluorescence polarization assay; inhibition, % (test concentration not listed)
Target sequence (Q15139 whole entry, looked up): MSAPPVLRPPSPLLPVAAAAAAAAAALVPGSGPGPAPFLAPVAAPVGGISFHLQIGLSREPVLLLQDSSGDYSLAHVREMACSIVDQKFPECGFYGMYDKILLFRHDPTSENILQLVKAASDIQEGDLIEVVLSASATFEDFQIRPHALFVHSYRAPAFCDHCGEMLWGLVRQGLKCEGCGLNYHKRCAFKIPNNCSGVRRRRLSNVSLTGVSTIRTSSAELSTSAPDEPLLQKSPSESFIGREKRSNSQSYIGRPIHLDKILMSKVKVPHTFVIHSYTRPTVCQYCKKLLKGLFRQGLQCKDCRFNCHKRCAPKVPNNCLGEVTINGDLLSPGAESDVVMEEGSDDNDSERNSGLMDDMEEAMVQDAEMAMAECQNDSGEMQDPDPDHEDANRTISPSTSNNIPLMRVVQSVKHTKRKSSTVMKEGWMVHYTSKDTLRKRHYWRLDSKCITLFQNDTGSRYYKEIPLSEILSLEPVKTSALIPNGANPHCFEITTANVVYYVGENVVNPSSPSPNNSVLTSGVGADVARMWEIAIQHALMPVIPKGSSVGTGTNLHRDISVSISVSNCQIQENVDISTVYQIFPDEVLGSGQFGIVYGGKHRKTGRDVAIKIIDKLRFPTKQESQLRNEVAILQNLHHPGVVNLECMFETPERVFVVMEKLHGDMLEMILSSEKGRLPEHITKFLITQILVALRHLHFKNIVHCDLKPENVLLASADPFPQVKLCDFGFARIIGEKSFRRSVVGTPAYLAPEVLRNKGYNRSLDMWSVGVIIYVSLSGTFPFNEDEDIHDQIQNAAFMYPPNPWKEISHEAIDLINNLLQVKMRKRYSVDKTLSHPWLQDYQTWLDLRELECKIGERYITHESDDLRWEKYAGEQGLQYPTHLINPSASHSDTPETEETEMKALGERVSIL
The depositor's hits bear a star; · = not tested or not shown. Rows were chosen to be rich in hits. Some 12% of all compounds tested hit in one or more screens of this group. Rule as the data show it, unless noted: active = inhibition above about 50%; inactive = the rest.

SMILES	CHOP inh	Wee1 degr inh	Arbovirus inh	Rad51 HR inh	L major viab	PKD1 inh
Cc1ccc(C(=O)NNC(=O)CCCN2C(=O)/C(=C/c3ccccc3Cl)SC2=S)cc1	30.8	-4.2	-8.5	0.5	20.8	-6.6
Cc1cc(C(=O)N/N=C/c2cc([N+](=O)[O-])ccc2O)c2ccccc2n1	71.4*	1.6	-24.1	·	30.7	-6.4
CC(C)N1C(=O)C(Cc2nc3ccccc3c(=O)n2-c2ccccc2)c2ccccc21 (stereo unspecified)	10.9	-2.6	-5.3	6.8	21.3	-4.4
O=C(/C=C/Sc1ccccc1)c1ccc(Cl)cc1	7.2	3.8	-35.7	-8.5	92.0*	-4.5
CC(C)(C)OC(=O)N1CCC[C@H]1C(=O)NCc1ccc(Cl)cc1Cl	13.8	10.2*	-4.2	7.0	3.6	-4.7
CSC1=NC(C)(C)C=C(/C=C/c2ccc(Cl)cc2)N1	-21.7	-1.7	-27.4	-12.4	100.4*	-2.0
CCN=C1SC(C(=O)Nc2cc(Cl)cc(Cl)c2)CC(=O)N1CC (stereo unspecified)	74.6*	-0.2	18.7	-3.0	-5.7	2.6
CC(C)[C@H](NC(=O)c1ccccc1)C(=O)OCC(=O)NCCc1ccc(F)cc1	10.1	-1.0	-1.0	3.3	0.6	-3.0
O=[N+]([O-])c1ccn(-c2nc(-c3ccccc3)cc(C(F)(F)F)n2)n1	14.4	0.6	5.4	-12.8	79.2*	-0.6
COc1ccc([N+](=O)[O-])cc1NC(=O)Cc1ccc(C)cc1	8.3	2.1	-2.9	-1.8	57.8*	-4.7
O=C(O)CCCC(=O)Nc1ccc(Sc2ccc([N+](=O)[O-])cc2)cc1	-23.6	-0.9	9.7	-0.8	-2.3	4.5
CCc1ccc(N(CC(=O)NCc2ccc(F)cc2)C(=O)c2csnn2)cc1	-1.1	-1.1	-8.1	13.3	-3.2	-8.0
CCOC(=O)NC(=O)CSc1cc(C)c2cc(C)cc(C)c2n1	19.0	-1.4	-3.1	3.2	0.0	-4.0
O=C(c1ccc(Cl)s1)N1CCCC1	7.7	-0.4	2.7	-1.0	-3.3	4.4
CCC1=NN2C(=N)/C(=C\c3cccn3-c3cccc(Cl)c3)C(=O)N=C2S1	8.0	-0.6	23.4	-6.9	-15.1	-1.8
O=c1[nH]c(C2C3CC4CC(C3)CC2C4)nc2ccccc12 (stereo unspecified)	73.0*	1.9	-12.0	-5.7	1.3	-0.8
Cc1cc(O)ccc1N=Cc1c(C(F)(F)F)[nH][nH]c1=O	12.2	-1.0	-16.8	23.9	51.9*	5.8
CC1(C)C2CC=C(/C=N/NC(=S)Nc3cccnc3)C1C2 (stereo unspecified)	38.1	0.1	-1.8	7.6	97.4*	-0.8
Cc1cc(NC(=O)Nc2cccc([N+](=O)[O-])c2)no1	5.6	-3.4	2.8	6.9	5.1	6.1
Cc1ccc(S(=O)(=O)N(C)C)cc1-n1c(SCC(=O)Nc2ccccc2)nc2ccccc2c1=O	20.0	3.8	2.2	1.0	89.4*	-7.6
Cc1cccc(NC(=O)Nc2cc(C)cc(C)n2)c1	-12.4	0.6	-0.5	-8.9	35.1	-2.0
O=C(CCc1nnc(CCc2c[nH]c3ccccc23)o1)NC1CCC1	7.7	1.6	·	·	·	·
O=C(O)CCSc1nc(C(F)(F)F)cc(=O)n1-c1ccccc1	-12.1	1.3	5.2	4.4	-7.5	-3.5
C=CCNc1ncnc2c1[nH]c1ccc(C)cc12	21.9	3.3	6.4	2.1	82.9*	-0.9
CCOc1ccc2c(c1)ncn2Cc1ccccc1	6.0	2.9	-22.6	-5.5	12.5	0.8
SMILES	CHOP inh	Wee1 degr inh	Arbovirus inh	Rad51 HR inh	L major viab	PKD1 inh
Cc1nc2ccccc2nc1CN1CCC(CO)(CC2CCCCO2)CC1 (stereo unspecified)	19.5	0.9	6.9	29.5	68.9*	-4.7
CCCN(Cc1ccccc1)C(=S)Nc1cccc(C)c1C	-7.6	-1.4	1.6	·	12.0	-1.4
O=[N+]([O-])c1ccc(/C=N/Nc2nc(N3CCCCCC3)nc(N3CCCCCC3)n2)o1	18.6	4.3	-21.4	·	100.1*	-13.8
CCOC(=O)c1ccc2c(c1)NCc1cccc(OC)c1O2	1.1	1.6	·	-5.4	·	·
COc1ccc(CCNC(=S)Nc2cccc3ccccc23)cc1	-16.4	8.4	4.8	-1.2	85.2*	-5.1
NC(=O)C1CCN(c2ncnc3c2c(-c2ccccc2)cn3-c2ccccc2)CC1	38.7	-0.2	-3.3	-13.0	37.0	4.2
CC(C)(C)c1ccc(NC(=O)c2c(F)cccc2Cl)cc1	-10.0	3.4	·	-1.1	·	·
Cc1ccc(S(=O)(=O)Oc2cccc(/C=N/Nc3ccc(C(=O)O)cc3)c2)cc1	0.4	-0.2	·	0.9	·	·
Cc1cc(NS(=O)(=O)c2ccc(NC(=O)Nc3ccc4c(c3)OCO4)cc2)no1	25.7	8.9*	-2.4	1.6	-9.9	-10.5
COc1ccccc1N1CCN(C(C)C(=O)Nc2ccc(S(=O)(=O)N3CCOCC3)cc2)CC1 (stereo unspecified)	0.5	0.8	-0.5	11.2	-3.1	0.3
CCCC(=O)c1ccc(N2CCN(C(=O)c3ccc(Br)cc3)CC2)c(F)c1	73.2*	-2.6	5.9	-0.9	-2.4	-8.9
CCOC(=O)C(C)Sc1nc(-c2ccco2)cc(C(F)(F)F)c1C#N (stereo unspecified)	47.4	9.9*	-0.2	-7.9	14.6	-4.2
COc1ccccc1NC(=O)CC1C(=O)NCCN1C(=O)Nc1ccc(Cl)c(Cl)c1 (stereo unspecified)	42.4	-1.4	-43.0	-5.8	67.5*	-4.6
O=C1/C(=C/c2c[nH]c3ccccc23)CCC/C1=C\c1c[nH]c2ccccc12	50.0	0.4	-23.6	-32.9	84.1*	-16.6
COc1cc(/C=N/n2cnnc2)ccc1OCc1ccc(C)cc1	11.9	2.0	-3.5	1.7	96.2*	-4.9
O=C(O)c1cccc(NC(=S)NC(=O)c2ccc(-c3ccccc3)cc2)c1	5.1	4.4	27.8	2.6	-7.4	-3.5
CCOC(=O)/C(C#N)=C1\SS/C(=C(/C#N)C(=O)OCC)S1	-45.6	1.3	·	3.0	·	·
CC(C)C(C)NC(=O)COC(=O)c1cc(S(=O)(=O)N(C)C)ccc1N1CCCC1 (stereo unspecified)	-1.7	-2.8	-7.2	12.6	6.3	-5.6
Cc1ccc(/C=C(\CCC(=O)O)c2nc3ccccc3s2)cc1[N+](=O)[O-]	34.8	-0.9	23.1	12.7	-5.7	-11.7
CC(C(=O)Nc1ccc([N+](=O)[O-])cc1)N1CCN(C/C=C/c2ccccc2)CC1 (stereo unspecified)	20.9	0.5	12.7	-5.7	81.9*	-0.8
COc1ccc(-c2c(C)oc3c(CN4CCN(C)CC4)c(O)ccc3c2=O)cc1	21.2	-2.4	-0.4	11.0	99.1*	-8.0
CC(C)CCNC(=O)C1C2C=CC3(CN(Cc4ccccc4Cl)C(=O)C13)O2 (stereo unspecified)	92.0*	0.1	-0.5	-11.1	-3.9	-13.6
Cc1ccc(C)c(N2CCN(S(=O)(=O)c3ccc4c(c3)OCCO4)CC2)c1	20.8	2.3	13.0	-1.4	0.2	-1.1
